From PubChem BioAssay
KDM4C inh: KDM4C (human) demethylase inhibition | GST-KDM4C 2-372, H3K9me3 peptide, LANCE TR-FRET | inhibition, % at 12.5 µM | 0.15% of 96,000 active | Q9H3R0;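 active = mean replicate inhibition above about 25%, with at least 55% of replicates also reaching it, limit read from the data, passing the limit was not always enough; inconclusive = only one of those two conditions met; inactive = neither condition met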
Target sequence (Q9H3R0 2-372 limits assumed): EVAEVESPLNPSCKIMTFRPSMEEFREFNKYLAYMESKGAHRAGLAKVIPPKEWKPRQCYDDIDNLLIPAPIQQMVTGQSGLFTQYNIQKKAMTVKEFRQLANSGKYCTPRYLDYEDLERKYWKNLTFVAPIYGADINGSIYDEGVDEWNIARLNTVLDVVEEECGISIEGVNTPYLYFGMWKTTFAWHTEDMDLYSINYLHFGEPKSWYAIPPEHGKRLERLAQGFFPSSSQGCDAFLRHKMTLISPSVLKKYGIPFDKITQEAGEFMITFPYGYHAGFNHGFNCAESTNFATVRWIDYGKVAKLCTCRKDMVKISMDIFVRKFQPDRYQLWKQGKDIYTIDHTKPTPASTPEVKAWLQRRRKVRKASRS
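Test system: N-terminal GST-fused human GASC-1 (KDM4C) fragment, residues 2-372; quantity: GASC-1 enzyme at 10 nM final in reaction; dosing: single dose; schedule: 30 min demethylation and 1 h detection at room temperature; signal: LANCE TR-FRET, excitation 340 nm, emissions 618 and 671 nm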
IDH1 R132H inh: IDH1 R132H (human) inhibition; O75874; 0.18% of 70,000 active; inhibition, % at 10 µM; IDH1 R132H reductase, diaphorase/resazurin fluorescence, 60 min; in the data active = inhibition above about 34%; inconclusive = no clear call, values can overlap the other calls; inactive = below about 11%;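 also: 0% = DMSO and 100% = no enzyme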
Pf Dd2 inh: P. falciparum Dd2 growth inhibition | SYBR Green, 72 h; active compounds read low | AID 1159554 | 2.3% of 94,000 active | activity change, % at 10 µM; in the data active = activity change below about -80%; inconclusive = no clear call, values can overlap the other calls
An asterisk follows results filed as active; ? = inconclusive; / = no result shown. The sample as a whole holds a higher share of hits than the screen did.

SMILES	KDM4C inh	IDH1 R132H inh	Pf Dd2 inh
CCCC(=O)N1CCC2(CC1)CN(Cc1cccnc1)[C@@H](CO)c1[nH]c3cc(OC)ccc3c12	0	/	-90*
CCNC(=O)C[C@H]1CC[C@@H]2[C@H](COc3ccc(NC(=O)c4ccc(F)cc4)cc3C(=O)N2C)O1	0	/	8
C[C@@H]1CN([C@H](C)CO)C(=O)c2cccc(N(C)C)c2O[C@@H]1CN(C)Cc1ccncc1	-1	0	2
C[C@H]1CN([C@@H](C)CO)S(=O)(=O)c2ccc(C#Cc3ccc(F)cc3)cc2O[C@@H]1CN(C)S(=O)(=O)c1ccc(F)cc1	2	0	-50
COc1ccccc1CN1[C@@H]2CNC[C@H]1C2c1ccc(-c2cccnc2)cc1 (stereo not given in full)	-2	/	21
C[C@H](CO)N1C[C@H](C)[C@H](CN(C)S(=O)(=O)c2ccc(Cl)cc2)OCc2ccccc2-c2ccccc2C1=O	0	-1	-85*
CCCNC(=O)N1CC2(CN(C(=O)CN(C)C)C2)c2c(n(C)c3cc(OC)ccc23)[C@H]1CO	/	/	33
COc1ccc(NC(=O)Nc2ccc3c(c2)C(=O)N([C@H](C)CO)C[C@H](C)[C@H](CN(C)S(=O)(=O)c2ccc(C)cc2)OCCCC[C@@H](C)O3)cc1	-2	/	-88*
COc1ccc(S(=O)(=O)Nc2ccc3c(c2)C(=O)N([C@@H](C)CO)C[C@H](C)[C@@H](CN(C)C(=O)Nc2ccc(C(F)(F)F)cc2)OCCCC[C@@H](C)O3)cc1	-1	0	-84*
C[C@@H]1CN([C@H](C)CO)C(=O)c2cc(NC(=O)Nc3cccc4ccccc34)ccc2O[C@@H](C)CCCCO[C@@H]1CN(C)S(=O)(=O)c1ccc(Cl)cc1	0	/	-85*
COc1ccc(NC(=O)Nc2ccc3c(c2)C(=O)N([C@H](C)CO)C[C@@H](C)[C@@H](CN(C)S(=O)(=O)c2cccs2)OCCCC[C@H](C)O3)cc1	-4	/	2
COc1ccc(C#Cc2cnc3c(c2)C(=O)N([C@H](C)CO)C[C@@H](C)[C@@H](CN(C)C)O3)cc1	-1	0	-51
COc1cccc(S(=O)(=O)Nc2ccc3c(c2)[C@@H]2C[C@@H](CC(=O)NCC(F)(F)F)O[C@@H](CO)[C@@H]2O3)c1	-4	0	-3
CO[C@H]1CN(C)C(=O)c2cc(NC(=O)c3cnccn3)ccc2OC[C@H](C)N(CCc2ccccc2)C[C@H]1C	3	0	-44
COc1ccc(NC(=O)Nc2ccc3c(c2)C(=O)N([C@@H](C)CO)C[C@@H](C)[C@@H](CN(C)S(=O)(=O)c2ccc(OC)cc2)OCCCC[C@@H](C)O3)cc1	0	/	-73
CCCNC(=O)N(C)C[C@@H]1Oc2cc(C3=CCCCC3)ccc2S(=O)(=O)N([C@@H](C)CO)C[C@H]1C	4	/	-60
C[C@H]1CCCCO[C@H](CN(C)Cc2ccc3c(c2)OCO3)[C@@H](C)CN([C@@H](C)CO)C(=O)c2cc(NC(=O)Nc3ccccc3)ccc2O1	0	/	-75
C[C@@H]1CN([C@H](C)CO)C(=O)c2cccc(NC(=O)c3nc4ccccc4s3)c2O[C@@H]1CN(C)Cc1ccc(C(=O)O)cc1	2	/	-33
C[C@@H]1CCCCO[C@@H](CN(C)Cc2ccc(C(F)(F)F)cc2)[C@@H](C)CN([C@@H](C)CO)C(=O)c2cc(NC(=O)Nc3ccc(C(F)(F)F)cc3)ccc2O1	11	/	-24
C[C@@H]1CN([C@H](C)CO)C(=O)c2cccc(NC(=O)CCCCCC(=O)Nc3ccccc3N)c2O[C@@H]1CN(C)Cc1ccccc1	3	/	-78
C[C@H]1CCCCO[C@@H](CN(C)C(=O)C2CCCCC2)[C@@H](C)CN([C@@H](C)CO)C(=O)c2cc(NC(=O)CCC(F)(F)F)ccc2O1	17	-1	-82*
CCCN(C)C[C@@H]1Oc2ncc(C#Cc3ccc(OC)cc3)cc2C(=O)N([C@H](C)CO)C[C@@H]1C	0	0	-81*
COc1ccccc1S(=O)(=O)N[C@H]1CC[C@@H](CC(=O)N2CCN(C)CC2)O[C@@H]1CO	0	0	10
C[C@@H]1CCCCO[C@H](CN(C)C(=O)Nc2ccc(C(F)(F)F)cc2)[C@@H](C)CN([C@@H](C)CO)C(=O)c2cc(NC(=O)c3ccccc3)ccc2O1	0	/	-83*
COc1ccc2c3c(n(C)c2c1)[C@H](CO)N(C(=O)c1ccccc1)CC31CCN(C(=O)c2ccccc2)CC1	-1	/	-88*
SMILES	KDM4C inh	IDH1 R132H inh	Pf Dd2 inh
O=C(O)C[C@@H]1C[C@@H]2c3cc(NC(=O)Nc4ccccc4F)ccc3O[C@@H]2[C@H](CO)O1	-1	0	15
Cc1ccc(S(=O)(=O)N(C)C[C@@H]2OCCCC[C@H](C)Oc3ccc(NS(=O)(=O)c4ccc(F)cc4)cc3C(=O)N([C@@H](C)CO)C[C@@H]2C)cc1	-2	-3	-47
C[C@@H]1CN([C@H](C)CO)C(=O)c2cc(NC(=O)Nc3ccc4c(c3)OCO4)ccc2O[C@@H](C)CCCCO[C@@H]1CN(C)S(=O)(=O)c1cccs1	-2	0	-92*
C[C@H]1CN([C@@H](C)CO)C(=O)c2cccc(NC(=O)c3ccc(-c4nccs4)cc3)c2O[C@H]1CN(C)Cc1ccc(-c2ccccc2)cc1	-7	/	-54
CC(=O)N(C)C[C@@H]1Oc2ncc(-c3ccc(C)cc3)cc2C(=O)N([C@H](C)CO)C[C@@H]1C	-1	-3	22
C[C@@H]1CN([C@H](C)CO)C(=O)c2cc(NC(=O)Nc3cccc4ccccc34)ccc2O[C@@H](C)CCCCO[C@H]1CN(C)S(=O)(=O)c1ccc(Cl)cc1	-2	2	?
C[C@H]1CN([C@@H](C)CO)C(=O)Cc2cc(NC(=O)C3CC3)ccc2O[C@H]1CN(C)Cc1ccc(C(F)(F)F)cc1	-1	0	-80*
COc1cccc(NC(=O)N(C)C[C@@H]2Oc3cc(C#Cc4ccccc4)ccc3S(=O)(=O)N([C@@H](C)CO)C[C@@H]2C)c1	0	-3	-91*
C[C@@H](NC(=O)[C@H]1[C@H](CO)[C@H]2Cn3c(ccc(C4=CCCC4)c3=O)[C@@H]1N2C(=O)C1CC1)c1ccccc1	2	/	21
C[C@@H]1CN([C@@H](C)CO)C(=O)c2cccc(NC(=O)C3CCCCC3)c2O[C@H]1CN(C)Cc1ccc(C(F)(F)F)cc1	0	4	-83*
COc1ccc(NC(=O)Nc2ccc3c(c2)C(=O)N([C@@H](C)CO)C[C@H](C)[C@@H](CN(C)C(=O)Cc2ccccc2)OCCCC[C@H](C)O3)cc1	-1	/	-68
C[C@H](CO)N1C[C@H](C)[C@H](CN(C)Cc2ccc(C(F)(F)F)cc2)Oc2ccc(NC(=O)C3CC3)cc2CC1=O	0	0	11
C[C@@H]1CN([C@H](C)CO)C(=O)c2cccc(NC(=O)Nc3ccccc3)c2O[C@@H]1CN(C)Cc1ccc(C(=O)Nc2ccccc2N)cc1	-1	0	-91*
O=C(C[C@@H]1CC[C@H](NC(=O)CN2CCOCC2)[C@H](CO)O1)NCCc1ccccc1	1	0	5
CCC(=O)N1CC2(CCN(C(=O)Nc3ccc(F)cc3)CC2)c2c([nH]c3cc(OC)ccc23)[C@@H]1CO	0	/	-59
C[C@@H]1CN([C@@H](C)CO)S(=O)(=O)c2ccc(C#Cc3ccccc3)cc2O[C@H]1CN(C)C(=O)Cc1ccccn1	-4	-2	-84*
C[C@@H]1CCCCO[C@@H](CN(C)C(=O)Nc2ccc(C(F)(F)F)cc2)[C@@H](C)CN([C@H](C)CO)C(=O)c2cc(NC(=O)c3ccccc3)ccc2O1	-1	0	-73
